The source of these data is ChEMBL document CHEMBL1155944 (J Med Chem, 2008).

The nature of test [1]: (§1) Displacement of [3H]Muscimol from GABAA alpha-1-alpha-5 receptor in Sprague-Dawley rat brain cortex membrane. In a few lines: (§2)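 Well-washed membranes from adult male Sprague-Dawley rat cortex or cerebellum (50–200 μg protein). Incubated 60 min on ice in 50 mM Tris/citrate, pH 7.3, with 6 nM [3H]muscimol and test compound. […] Filtered and counted by scintillation. IC50 and pseudo-Hill coefficient obtained by nonlinear regression.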
In general terms: In a radioligand displacement assay an active substance lowers the binding of a labelled ligand.

Test [2] is filed under the species Rattus norvegicus. Described as §1. In a few lines: as §2
In test [3] the target is Gamma-aminobutyric acid receptor subunit alpha-6 (Rattus norvegicus) (UniProt P30191). The test can be described thus: (§3) Displacement of [3H]Muscimol from GABAAalpha6 receptor in Sprague-Dawley rat brain cerebellum membrane. The class given is tissue-based. Summed up: as §2
The target of test [4] is Gamma-aminobutyric acid receptor subunit alpha-6 (Rattus norvegicus, UniProt P30191). Described as §3. The class given is tissue-based. In a few lines:
as §2

The target in test [5] is Gamma-aminobutyric acid receptor subunit alpha-6 (Rattus norvegicus) (UniProt P30191). The test can be described thus: Displacement of [3H]Muscimol from GABAAalpha6 receptor in Sprague-Dawley rat brain cerebellum membrane at 100 uM. Format: tissue-based. In a few lines: as §2
Test [6] is filed under the species Rattus norvegicus. The test can be described thus: Displacement of [3H]Muscimol from GABAA alpha-1-alpha-5 receptor in Sprague-Dawley rat brain cortex membrane at 100 uM. Summed up:
as §2

In test [7] the target is Gamma-aminobutyric acid receptor subunit alpha-6 (Rattus norvegicus) (UniProt P30191). The test can be described thus: Displacement of [3H]Muscimol from GABAAalpha6 receptor in Sprague-Dawley rat brain cerebellum membrane at 1 mM. The class given is tissue-based. In a few lines:
as §2

For test [8], the species on record is Rattus norvegicus. The test can be described thus: Displacement of [3H]Muscimol from GABAA alpha-1-alpha-5 receptor in Sprague-Dawley rat brain cortex membrane at 1 mM. Summed up: as §2
Test [9] in a line: Agonist activity at rat GABAA alpha-1S68C-beta-2 receptor mutant expressed in Xenopus laevis oocytes as inhibition of GABA-induced current at -60 mV at 1 mM by Two-Electrode voltage clamp method. Format: functional, Oocyte. Also on record: scale not given: the % may be the effect or the level left. In a few lines: (§4)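 Xenopus oocytes injected with rat α1 (wt or cysteine mutant) plus β2 mRNA, kept 2–10 days at 17 °C. Two-electrode voltage clamp at −60 mV, room temperature, Ca2+-free frog Ringer, pH 7.5.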
(Two-electrode voltage clamp holds a large cell at a set potential and records current.)

Test [10] deals with Gamma-aminobutyric acid receptor subunit alpha-1 (Rattus norvegicus) (UniProt P62813). The test is described as follows: Agonist activity at rat wild type GABAA alpha-1-beta-2 receptor expressed in Xenopus laevis oocytes as inhibition of GABA-induced current at -60 mV at 1 mM by Two-Electrode voltage clamp method. Also on record: scale not given: the % may be the effect or the level left. Conditions: Oocyte. Format: functional, cell-based. Summed up: as §4

Test [11] is described as follows: Agonist activity at rat GABAA alpha-1F64C-beta-2 receptor mutant expressed in Xenopus laevis oocytes assessed as inhibition of GABA-induced current at -60 mV at 1 mM by Two-Electrode voltage clamp method. The class given is functional, Oocyte. Details: scale not given: the % may be the effect or the level left. Summed up:
as §4

For test [12], the target named is Gamma-aminobutyric acid receptor subunit alpha-1 (Rattus norvegicus) (UniProt P62813). The test can be described thus: Agonist activity at rat wild type GABAA alpha-1-beta-2 receptor expressed in Xenopus laevis oocytes assessed as inhibition of drug-induced current at -60 mV at 10 mM in presence of 100 uM picrotoxinin by Two-Electrode voltage clamp method. The class given is functional, cell-based. Details: scale not given: the % may be the effect or the level left. As to conditions: Oocyte. Summed up: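 Oocytes expressing rat α1β2, two-electrode voltage clamp at −60 mV. Several 10 mM test pulses applied, then washout. 100 μM picrotoxinin applied, immediately followed by co-application of 10 mM drug plus 100 μM picrotoxinin, and the current recorded.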

The target in test [13] is T1, GABA A receptor alpha-2/beta-2/gamma-2 (Rattus norvegicus) (UniProt P18508+P23576+P63138). The test can be described thus: Intrinsic activity at recombinant rat GABAA alpha-2-beta-3-gamma-2 receptor expressed in HEK293 cells assessed as induction of current at 1 mM by whole-cell patch-clamp technique relative to GABA. Format: cell-based. Summed up: (§5)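 Rat αiβ3γ2S receptors transiently expressed in HEK293 cells, with EGFP marking transfected cells, recorded 2 days after transfection. Whole-cell patch clamp in HEPES saline, pH 7.35. Drug applied alone at 1, 10, 100 and 1000 μM. […] Data from at least four cells.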
(In general: In patch-clamp work, channel activity is measured electrically.)

Test [14] concerns the target Gamma-aminobutyric acid receptor subunit alpha-1 (Rattus norvegicus) (UniProt P62813). The test can be described thus: Agonist activity at rat wild type GABAA alpha-1-beta-2 receptor expressed in Xenopus laevis oocytes at -60 mV at 30 mM by Two-Electrode voltage clamp method. Format: functional, cell-based. Conditions: Oocyte. Summed up: (§6)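 Rat α1β2 receptors (wt or cysteine mutant) expressed in Xenopus oocytes. Two-electrode voltage clamp at −60 mV, room temperature, Ca2+-free frog Ringer, pH 7.5. Increasing test concentrations applied alone. Currents normalized to the maximal GABA-induced current. Some dose-response curves had only two trials.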

Test [15] is described as follows: Agonist activity at rat GABAA alpha-1S68C-beta-2 receptor mutant expressed in Xenopus laevis oocytes at -60 mV by Two-Electrode voltage clamp method. Format: functional, cell-based. Conditions: Oocyte.
Test [16] concerns the target T2, Gamma-aminobutyric acid receptor subunit alpha-1 (Rattus norvegicus, UniProt P62813+P63138). The test is described as follows: Agonist activity at rat wild type GABAA alpha-1-beta-2 receptor expressed in Xenopus laevis oocytes as inhibition of GABA-induced current at -60 mV by Two-Electrode voltage clamp method in presence of picrotoxinin. The class given is functional, cell-based, Oocyte.

Test [17] concerns the target GABA A receptor alpha-5/beta-3/gamma-2 (Rattus norvegicus) (UniProt P18508+P19969+P63079). The test can be described thus: Intrinsic activity at recombinant rat GABAA alpha-5-beta-3-gamma-2 receptor expressed in HEK293 cells assessed as induction of current at 1 mM by whole-cell patch-clamp technique relative to GABA. Format: cell-based. Summed up:
as §5

Test [18] is described as follows: Agonist activity at rat GABAA alpha-1F64C-beta-2 receptor mutant expressed in Xenopus laevis oocytes at -60 mV at 30 mM by Two-Electrode voltage clamp method. The class given is functional, Oocyte. In a few lines:
as §6

Test [19] is described as follows: Agonist activity at rat GABAA alpha-1F64C-beta-2 receptor mutant expressed in Xenopus laevis oocytes assessed as inhibition of GABA-induced current at -60 mV by Two-Electrode voltage clamp method in presence of picrotoxinin. Format: functional, cell-based. Conditions: Oocyte.
The target of test [20] is T1, GABA A receptor alpha-2/beta-2/gamma-2 (Rattus norvegicus). The test is described as follows: Antagonist activity at recombinant rat GABAA alpha-2-beta-3-gamma-2 receptor expressed in HEK293 cells assessed as inhibition of GABA-induced current at 1 uM by whole-cell patch-clamp technique. The class given is functional, cell-based. Also on record: scale not given: the % may be the effect or the level left. Summed up:
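HEK293 cells transiently transfected by calcium phosphate with rat αi, β3, γ2S and EGFP cDNAs, recorded 2 days later. Whole-cell patch clamp in HEPES saline, pH 7.35. […] Response expressed relative to the GABA-alone current. Data from at least four cells.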

The nature of test [21]: Agonist activity at rat GABAA alpha-1R66C-beta-2 receptor mutant expressed in Xenopus laevis oocytes assessed as reduction of GABA-induced current at -60 mV at 30 mM by Two-Electrode voltage clamp method in presence of 5.5 mM GABA. Also on record: scale not given: the % may be the effect or the level left. Format: functional, Oocyte. In a few lines: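 α1R66Cβ2 oocytes, two-electrode voltage clamp at −60 mV. […] Then 10 mM MTSES (12 s) and 10 mM DTT (20 s) were applied. Reaction rate fitted monoexponentially against cumulative application time.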

Test [22] in a line: Agonist activity at rat GABAA alpha-1F64C-beta-2 receptor mutant expressed in Xenopus laevis oocytes at -60 mV by Two-Electrode voltage clamp method. The class given is functional, cell-based. As to conditions: Oocyte.
For test [23], the target named is T2, Gamma-aminobutyric acid receptor subunit alpha-1. The test is described as follows: Agonist activity at rat wild type GABAA alpha-1-beta-2 receptor expressed in Xenopus laevis oocytes at -60 mV by Two-Electrode voltage clamp method. Format: functional, cell-based, Oocyte.
Test [24] is described as follows: Agonist activity at rat GABAA alpha-1S68C-beta-2 receptor mutant expressed in Xenopus laevis oocytes as inhibition of GABA-induced current at -60 mV by Two-Electrode voltage clamp method in presence of picrotoxinin. As to conditions: Oocyte. Format: functional, cell-based.
The nature of test [25]: Agonist activity at rat GABAA alpha-1S68C-beta-2 receptor mutant expressed in Xenopus laevis oocytes assessed as reduction of GABA-induced current at -60 mV at 10 mM by Two-Electrode voltage clamp method in presence of 450 uM 2-sulfonatoethyl methanethiosulfonate. Also on record: scale not given: the % may be the effect or the level left. The class given is functional, Oocyte.

Test [26] is described as follows: Agonist activity at rat GABAA alpha-1S68C-beta-2 receptor mutant expressed in Xenopus laevis oocytes at -60 mV at 30 mM by Two-Electrode voltage clamp method. Format: functional, Oocyte. In a few lines: as §6
Test [27] in a line: Agonist activity at rat GABAA alpha-1R66C-beta-2 receptor mutant expressed in Xenopus laevis oocytes assessed as inhibition of GABA-induced current at -60 mV at 10 mM in presence of 2 mM 2-sulfonatoethyl methanethiosulfonate by Two-Electrode voltage clamp method. Format: functional, Oocyte. Also on record: scale not given: the % may be the effect or the level left.
Test [28] is described as follows: Agonist activity at rat GABAA alpha-1F64C-beta-2 receptor mutant expressed in Xenopus laevis oocytes assessed as reduction of GABA-induced current at -60 mV at 10 mM by Two-Electrode voltage clamp method in presence of 10 uM 2-sulfonatoethyl methanethiosulfonate. Format: functional, Oocyte. Details: scale not given: the % may be the effect or the level left.
The target of test [29] is Gamma-aminobutyric acid receptor subunit alpha-3 (Rattus norvegicus) (UniProt P20236). The test can be described thus: Intrinsic activity at recombinant rat GABAA alpha-3-beta-3-gamma-2 receptor expressed in HEK293 cells assessed as induction of current at 1 mM by whole-cell patch-clamp technique relative to GABA. The class given is cell-based. In a few lines:
as §5

Gamma-aminobutyric acid receptor subunit alpha-1 (Rattus norvegicus), sequence (P62813 whole entry): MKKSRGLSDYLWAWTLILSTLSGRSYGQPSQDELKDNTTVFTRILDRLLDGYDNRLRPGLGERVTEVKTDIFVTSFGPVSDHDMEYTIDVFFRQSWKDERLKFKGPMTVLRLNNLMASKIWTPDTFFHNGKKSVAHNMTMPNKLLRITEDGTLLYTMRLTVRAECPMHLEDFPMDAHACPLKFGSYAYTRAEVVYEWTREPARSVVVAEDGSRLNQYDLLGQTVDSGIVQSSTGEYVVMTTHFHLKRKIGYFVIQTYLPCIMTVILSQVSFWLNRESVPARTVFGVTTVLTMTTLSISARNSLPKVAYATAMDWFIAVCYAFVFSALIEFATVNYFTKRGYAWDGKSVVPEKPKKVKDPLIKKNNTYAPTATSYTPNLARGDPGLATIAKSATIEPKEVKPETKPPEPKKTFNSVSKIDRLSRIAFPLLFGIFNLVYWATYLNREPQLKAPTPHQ
Gamma-aminobutyric acid receptor subunit alpha-6 (Rattus norvegicus), sequence (P30191 whole entry): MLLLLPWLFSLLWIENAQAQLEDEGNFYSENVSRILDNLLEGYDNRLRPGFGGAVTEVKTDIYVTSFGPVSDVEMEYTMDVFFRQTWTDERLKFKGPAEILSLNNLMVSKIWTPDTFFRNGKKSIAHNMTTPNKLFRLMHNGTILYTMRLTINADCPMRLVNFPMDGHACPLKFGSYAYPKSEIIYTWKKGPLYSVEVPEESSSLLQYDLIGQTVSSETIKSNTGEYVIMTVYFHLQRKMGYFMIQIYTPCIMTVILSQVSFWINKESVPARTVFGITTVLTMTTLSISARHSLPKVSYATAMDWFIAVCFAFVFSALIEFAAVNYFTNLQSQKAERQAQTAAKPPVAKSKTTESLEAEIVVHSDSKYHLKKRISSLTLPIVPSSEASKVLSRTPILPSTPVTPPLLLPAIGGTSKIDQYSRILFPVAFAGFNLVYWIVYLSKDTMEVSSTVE
Gamma-aminobutyric acid receptor subunit alpha-6, sequence (P30191 whole entry): as above
T2 sequence (P62813 whole entry, one chain of several): as the sequence (P62813 whole entry) above
Gamma-aminobutyric acid receptor subunit alpha-3 (Rattus norvegicus), sequence (P20236 whole entry): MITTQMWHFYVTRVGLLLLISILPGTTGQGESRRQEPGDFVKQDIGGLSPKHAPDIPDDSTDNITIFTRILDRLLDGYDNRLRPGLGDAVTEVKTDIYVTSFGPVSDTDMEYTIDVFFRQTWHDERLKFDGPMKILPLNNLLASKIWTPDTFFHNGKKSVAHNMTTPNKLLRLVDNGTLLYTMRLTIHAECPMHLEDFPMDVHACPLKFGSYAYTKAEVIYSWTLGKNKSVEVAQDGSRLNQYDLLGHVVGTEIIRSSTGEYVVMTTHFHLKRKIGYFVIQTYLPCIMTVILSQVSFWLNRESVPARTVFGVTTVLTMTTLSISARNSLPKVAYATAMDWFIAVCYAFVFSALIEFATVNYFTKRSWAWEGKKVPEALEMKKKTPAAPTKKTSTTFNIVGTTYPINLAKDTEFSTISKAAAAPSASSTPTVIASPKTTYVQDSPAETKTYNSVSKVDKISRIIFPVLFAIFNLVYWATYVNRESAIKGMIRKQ

As usually defined, the IC50 is the concentration at which inhibition is half-maximal. Usually inhibition stands for the percentage by which the read-out fell short of the control. For the compound `NCCc1nnc(O)o1`, the values for the IC50 in test [1] and in test [4] were 9.4 µM and 7.4 µM, respectively. Besides, the logIC50 in the test listed under Rattus norvegicus [2] stood at 0.971; in [3] it was 0.868. Also, the inhibition worked out at 89% in test [5], 85% in the test listed under Rattus norvegicus [6], 98% in test [7] and 100% in the test filed under Rattus norvegicus [8].

Usually EC50 stands for the concentration that produces a half-maximal response. As for `Cl.Sc1nnc(C2CCNCC2)o1`, the logIC50 was determined as 1.67 in the test listed under Rattus norvegicus [2] and 1.82 in test [3]. Besides, the Activity worked out at 3% in test [9]; 6.8% in test [10]; 9% in test [11]; 80% in test [12]; 23% in [13]; 20% in test [14]. Further, the Activity in test [17] worked out at 48%; in test [18], 60%; in [20] it was 39%; in [21], 68%; in test [25], 40%; in [26] it was 17%. Besides, the values for the Activity in test [27], in test [28] and in test [29] were 77%, 47% and 13%, respectively. For the same compound, the EC50 in test [15] worked out at 10000 µM; in [22] it was 5500 µM; in test [23] it was 9500 µM. For the same compound, the half-inhibitory concentration (IC50) in test [16] came out at 59 µM; in test [4], 66 µM; in test [19], 56 µM; in test [24], 46 µM. Moreover, the inhibition in test [5] turned out to be 64%; in the test filed under Rattus norvegicus [6] it was 68%; in [7], 91%; in the test filed under Rattus norvegicus [8] it was 94%.

As to `NCc1nnc(S)o1`, the figures for the IC50 in [1] and in test [4] were 57 µM and 49 µM, respectively. Moreover, the logIC50 in the test listed under Rattus norvegicus [2] worked out at 1.76; in test [3] it was 1.69. Further, the inhibition in [5] stood at 61%; in the test filed under Rattus norvegicus [6], 58%; in test [7], 95%; in the test listed under Rattus norvegicus [8], 99%.

With `Oc1nnc(C2CCCNC2)o1` (stereo not drawn), the inhibition in [5] was determined as 9%; in the test filed under Rattus norvegicus [6], 1%; in test [7], 10%; in the test filed under Rattus norvegicus [8], 24%.
